Compound activity deposited in PubChem by several laboratories.
Sampled rows, rich in hits. Any-hit rate of the full collection: about 6.9%.
Ecoli tolC: E. coli tolC mutant growth inhibition; AID 573; growth inhibition, % at 10 µM (by protocol); 2.2% of 65,000 active; E. coli BW25113 tolC mutant growth, OD615;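 active = growth inhibition at or above a cutoff equal to the mean over every tested compound plus 3 SD, cut at about 60% in these data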;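 also: growth measured after 20 h incubation at 37 °C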
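Doses: one dose of 10 µM final / Material: E. coli BW25113 ΔtolC::kan, tolC deletion mutant strain / Buffer or medium: LB with kanamycin 50 µg/mL / Evaluation: percent growth inhibition / Detection: optical density read at 615 nm / Incubation: 37 °C, 20 h exposure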
Calb biofilm kill: kills Candida albicans biofilms; AID 834; 0.14% of 85,000 active; inhibition, % at 6 µM; C. albicans biofilm + clotrimazole, Alamar Blue;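 active = inhibition above 20%; inactive = inhibition below 20%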;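 also: preformed 24 hr biofilms exposed to compound for 48 hr; 0% = biofilm without compound and 100% = blank killed by clotrimazole plus chlorhexidine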
PTK2B oligo ant: antagonists of human Pyk2 oligomerization; Q14289; Q293 cells, Pyk2 FERM NanoBiT luminescence; stronger effect = lower value; z-score (the deposit names both 25 µM and 10 µM); 0.83% of 99,000 active; AID 1347419;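 active = Z-score of -3 or lower, scaled per plate to the spread of control and sample wells; inactive = z-score above -3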;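 also: negative z-score means lost luminescence so less FERM oligomerization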
FAK inh: blocks human focal adhesion kinase activity | Q05397 | inhibition, %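 (tested at 7 µM)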 | biochemical FAK kinase activity assay | 0.84% of 97,000 active | AID 727; in the data active = inhibition above about 19%;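 also: 0% = DMSO and 100% = reference compound high control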
Target sequence (Q05397 whole entry, looked up): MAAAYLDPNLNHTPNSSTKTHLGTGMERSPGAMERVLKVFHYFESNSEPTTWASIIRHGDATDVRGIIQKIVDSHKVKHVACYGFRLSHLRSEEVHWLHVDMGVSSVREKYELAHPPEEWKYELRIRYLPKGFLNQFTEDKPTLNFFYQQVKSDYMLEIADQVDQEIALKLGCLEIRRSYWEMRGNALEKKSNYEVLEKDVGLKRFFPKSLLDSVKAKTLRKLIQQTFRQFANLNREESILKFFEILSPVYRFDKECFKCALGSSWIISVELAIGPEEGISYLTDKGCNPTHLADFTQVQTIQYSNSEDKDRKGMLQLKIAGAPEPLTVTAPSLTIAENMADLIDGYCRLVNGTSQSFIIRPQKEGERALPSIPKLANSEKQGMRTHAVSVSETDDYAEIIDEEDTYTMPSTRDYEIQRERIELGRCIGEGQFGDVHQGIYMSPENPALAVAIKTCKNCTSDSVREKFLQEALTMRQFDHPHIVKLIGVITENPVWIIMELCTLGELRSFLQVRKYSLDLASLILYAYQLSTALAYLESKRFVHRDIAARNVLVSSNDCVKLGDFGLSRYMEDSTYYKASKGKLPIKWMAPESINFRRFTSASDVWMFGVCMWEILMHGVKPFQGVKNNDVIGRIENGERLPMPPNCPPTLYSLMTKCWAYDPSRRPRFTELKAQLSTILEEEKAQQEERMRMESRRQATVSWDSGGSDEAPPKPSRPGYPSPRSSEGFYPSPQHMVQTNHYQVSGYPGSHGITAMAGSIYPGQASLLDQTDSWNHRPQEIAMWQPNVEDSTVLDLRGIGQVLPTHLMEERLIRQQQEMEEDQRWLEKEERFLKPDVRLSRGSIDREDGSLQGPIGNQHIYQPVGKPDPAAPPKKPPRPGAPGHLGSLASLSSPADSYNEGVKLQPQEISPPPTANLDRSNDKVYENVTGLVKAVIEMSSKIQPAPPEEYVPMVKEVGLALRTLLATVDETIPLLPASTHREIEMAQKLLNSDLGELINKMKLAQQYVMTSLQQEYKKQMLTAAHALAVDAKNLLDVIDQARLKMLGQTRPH
PostGolgi ctrl: yeast control strain growth, post-Golgi counter-screen; efflux-deficient yeast background strain, growth absorbance A615, 16 h; inhibition, % at 10 µM; 5% of 98,000 active; AID 738
PostGolgi yeast: growth inhibition of a yeast mutant, post-Golgi transport screen; post-Golgi transport phenotypic cell assay; inhibition, % at 10 µM; 0.9% of 98,000 active; AID 739;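 also: yeast cells grown in 1536-well plates; yeast grown about 18 h at 30C before absorbance read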
An asterisk follows results filed as active; . = not tested or not shown. Rule as the data show it, unless noted: active = inhibition above about 30%; inactive = the rest.

SMILES	Ecoli tolC	Calb biofilm kill	PTK2B oligo ant	FAK inh	PostGolgi ctrl	PostGolgi yeast
CCc1ccccc1NC(=O)c1ccoc1C	-4	3	-0.54	-2	37*	14
O=C(Nc1nnc(-c2ccc3c(c2)CCCC3)o1)c1ccc(Cl)cc1Cl	.	6	.	-7	30	85*
O=C(c1cc2c(s1)-c1ccccc1OC2)N1CCCC1	11	7	.	6	25	-1
CC(C)(C)OC(=O)N1CC(O)CC1C(=O)OCC(=O)c1ccc(Cl)cc1 (stereo unspecified)	-8	8	0.23	.	17	3
N#CC(c1cccc(Cl)c1)c1ccc2c(C(F)(F)F)cc(C(F)(F)F)nc2n1 (stereo unspecified)	.	7	-2.5	-1	102*	99*
CCN(CC)CCNC(=O)c1c(C)n(-c2ccccc2)c2cc(Br)c(OC)cc12	.	4	-1.2	6	11	-7
CCOc1ccccc1-n1nnnc1SCC(=O)NC(=O)Nc1ccc2c(c1)OCCO2	.	1	-2.3	4	11	-6
COc1ccc(CCN(Cc2cccs2)S(=O)(=O)c2ccc(-n3cnnn3)cc2)cc1OC	17	6	-0.21	-3	23	0
Cc1cc(C)cc(OCC(=O)Nc2cccc(C(=O)O)c2)c1	.	5	0.11	-2	3	4
CCOC(=O)Cn1nnnc1C(CC)N(Cc1cccs1)Cc1cc2ccc(OC)cc2[nH]c1=O (stereo unspecified)	53	9	0.75	-2	13	-9
COc1cc(S(=O)(=O)NC2CCCCC2C)ccc1Cl (stereo unspecified)	51	-3	-1.1	1	49*	-3
COc1ccc(S(=O)(=O)N2CCOCC2)cc1NC(=O)c1cccc2c(=O)c(C)c(-c3ccccc3)oc12	.	.	-0.86	.	.	.
COCCN(CCOC)S(=O)(=O)c1ccc(C(=O)Nc2nnc(C)o2)cc1	-17	.	0.21	-1	5	0
CCn1cnc2c1c(=O)n(CC(=O)Nc1cc(C)on1)c(=O)n2Cc1ccccc1	-2	7	0.63	1	0	8
CCOC(=O)N1CCC(NC(=O)c2ccc3c(c2)ncn3C2CCCC2)CC1	-4	5	0.37	-2	1	0
COc1ccc2[nH]c3c(=O)n(CCCCC(=O)N4CCCC4)c(=S)[nH]c3c2c1	100*	-3	-0.47	13	-12	4
O=C(NCc1ccccc1)N1CCN(c2ccccc2F)CC1	-6	8	0.18	10	31*	4
O=c1[nH]c(CN2CCN(Cc3ccc4c(c3)OCO4)CC2)nc2ccccc12	-8	.	0.19	-8	.	.
CCOC(=O)c1c(C)[nH]c(C(=O)Cn2nnc(-c3ccccc3)n2)c1C	-7	5	1.3	.	-8	-7
O=C(CC(=O)c1ccccc1O)c1ccc(F)cc1	.	.	-0.95	1	58*	8
O=S(=O)(Nc1ccc(S(=O)(=O)Nc2ccccc2)cc1)c1ccccc1	.	-5	0.65	3	-2	14
O=C(NCCC1=CCCCC1)C(c1ccccc1)c1ccccc1	.	.	-0.97	3	14	2
O=C(NC(C(=O)c1ccccc1)N1CCOCC1)c1cccs1 (stereo unspecified)	-9	7	0.34	0	33*	5
Clc1ccc(CSc2ncccn2)cc1	2	-4	1.1	2	7	-1
CCCc1ccc(OCc2ccc(C(=O)N3CCN(c4ccccn4)CC3)o2)c(OC)c1	100*	-1	-0.52	5	71*	7
SMILES	Ecoli tolC	Calb biofilm kill	PTK2B oligo ant	FAK inh	PostGolgi ctrl	PostGolgi yeast
Clc1ccc2[nH]c(-c3ccccc3)cc2c1	.	.	0.32	0	42*	-6
O=C(N/N=C/c1ccccc1)c1sccc1OCc1ccc(F)cc1	.	.	-0.71	-2	68*	0
CC(C)C1S/C(=N/N=C/c2ccco2)NC1=O (stereo unspecified)	.	.	0.42	-2	-10	-5
CCOc1ccc(NC2c3ccccc3C(=O)N2Cc2ccc3c(c2)OCO3)cc1 (stereo unspecified)	.	5	.	-1	31*	-3
CCn1c(SCc2ccc(C#N)cc2)nnc1-c1ccc(S(=O)(=O)N2CCCCC2)cc1	31	-7	0.88	-3	43*	11
CCOC(=O)Cn1nnc2c(sc3nc4c(c(-c5ccccc5)c32)CCC4)c1=O	.	.	-0.95	2	32*	2
OC(Cn1cncn1)c1ccc(Cl)cc1Cl (stereo unspecified)	-14	3	1	-1	40*	78*
Cc1ccccc1C(=O)NNC(=O)c1ccc(F)cc1	.	.	0.53	-1	-1	-1
N#Cc1cccc(NC(=O)N2CCC(c3nc4c(nnn4Cc4cccc(Cl)c4)c(=O)[nH]3)CC2)c1	-9	4	1.2	3	8	11
O=C(CNCC1CCCO1)Nc1ccccc1-n1cccc1 (stereo unspecified)	-17	7	-0.25	1	2	9
COCC(=O)Nc1ccc(C(N)=O)cc1	-15	2	1.7	-12	29	17
COc1ccc(N2C(=O)[C@@H]3[C@H](C2=O)[C@H]2c4ccccc4C=CN2[C@@H]3C(=O)Nc2ccccc2)cc1	.	3	-1.5	5	-2	-1
Fc1ccccc1COc1ccc(Br)cc1CNCc1ccncc1	.	.	-1.1	2	97*	99*
Cc1ccccc1-c1nc2ccccc2c(=O)n1/N=C/c1ccccc1[N+](=O)[O-]	.	.	0.46	-7	47*	0
C#CCn1c(S(=O)(=O)Cc2ccc(OC)cc2)nc(-c2ccccc2)c1-c1ccccc1	.	.	-3*	4	25	0
COc1ccc2nc(N3CCCCC3)c(C#N)cc2c1	4	4	-0.81	4	27	0
Cc1cc(=O)oc2ccc(OCC(=O)N(Cc3ccc(F)cc3)Cc3ccco3)cc12	42	5	1	-1	44*	-4
COC(=O)Nc1ccc(S(=O)(=O)N2CCN(c3ccc(F)cc3)CC2)cc1	-10	9	0.12	1	38*	-9
O=S(=O)(c1ccc(F)cc1)N1CCN(c2ncnc3c2cnn3-c2ccccc2)CC1	-13	3	-0.34	-2	35*	5
COC(=O)C1=C(C)N(c2ccc(C)c(C)c2)/C(=C/c2cccs2)C1=O	.	.	-2.3	-5	19	4
COc1cc(CNCCN2CCOCC2)ccc1OCc1ccc(Cl)cc1Cl	.	.	0.82	2	0	-3
O=C(CSc1nc(-c2cccs2)cc(C(F)(F)F)n1)NCc1ccccc1	.	5	-1.3	1	30*	-3
O=C(NC1CCN(C(=O)N2c3ccccc3Sc3ccccc32)CC1)c1ccccc1Cl	.	.	-1.8	2	43*	9
CCc1ccccc1NS(=O)(=O)c1ccc2[nH]cc(C(=O)NCC3CCCO3)c(=O)c2c1 (stereo unspecified)	46	3	-2.1	0	41*	1
